Consider 18 compounds from ChEMBL document CHEMBL1129728, “Structure-based design and synthesis of substituted 2-butanols as nonpeptidic inhibitors of HIV protease: secondary amide series” (J Med Chem, 1996).

The target of experiment [1] is Human immunodeficiency virus type 1 protease (Human immunodeficiency virus 1) (UniProt Q72874). Put plainly: (§1) Inhibitory activity against HIV PR in HIV-1 infected CEM-SS cell lines. Format: cell-based. The conditions noted are these: concentration not given here. In short, it runs like this: (§2)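 Antiviral activity in HIV-1-infected CEM cells, read out by a cell viability assay run to a previously described method. Compounds were tested across a dose range, and the antiviral IC50 was taken from the dose-response curve.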

The target of experiment [2] is T1, Human immunodeficiency virus type 1 protease (Human immunodeficiency virus 1, UniProt Q72874). The experiment is described as §1. Format: cell-based.
Experiment [3] deals with T1, Human immunodeficiency virus type 1 protease. The description is as §1. Format: cell-based. In short, it runs like this: as §2
The source holds these as a separate data set.

Experiment [4] addresses Human immunodeficiency virus type 1 protease (Human immunodeficiency virus 1) (UniProt Q72874). As to the kind of experiment: Inhibitory activity against HIV PR in HIV-1 infected CEM-SS cell lines; activity @ 200 uM.
For experiment [5] the target is unchanged. As to the kind of experiment: Inhibitory activity against HIV-1 PR in HIV-1 infected CEM-SS cell lines; activity @ 10 uM.
For experiment [6] the target is unchanged. As to the kind of experiment: Inhibitory activity against HIV-1 PR in HIV-1 infected CEM-SS cell lines; activity @ 10 uM. Format: cell-based.

Usually inhibition stands for how much of the control response was suppressed. High values mean strong suppression, low ones little suppression. For `CC(C)(C)NC(=O)c1ccccc1CCC(O)CN1CCCCC1C(=O)NC(C)(C)C` (stereo in doubt; 12), the inhibition in experiment [1] was found to be 35%.

The Ki is the equilibrium dissociation constant of an inhibitor or competing ligand from its target. On to `CC(C)(C)NC(=O)c1ccccc1CCC(O)Cc1ccc2ccccc2c1C(=O)NC(C)(C)C` (stereo not drawn), for which affinity in experiment [2] was put at a Ki of 2.2 µM.

`CC(C)(C)NC(=O)c1c(CC[C@@H](O)Cc2ccc3ccccc3c2C(=O)NC(C)(C)C)ccc2ccccc12` had a Ki in experiment [2] of 25 µM.

The IC50 is the concentration needed to halve the response being measured. Low readings indicate greater potency, high ones weaker potency. Turning to `CC(C)(C)NC(=O)c1ccccc1SCC(O)c1ccccc1C(=O)NC(C)(C)C` (stereo not drawn), in experiment [3], the IC50 is > 200 µM.

`CC(C)(C)NC(=O)c1ccccc1/C=C/C(O)Cc1ccccc1C(=O)NC(C)(C)C` (stereo not drawn) returned an inhibition in experiment [4] of 40%.

Consider `CC(C)(C)NC(=O)c1cc(C(C)(C)C)ccc1CCC(O)Cc1ccc(C(C)(C)C)cc1C(=O)NC(C)(C)C` (stereo not drawn), for which, in experiment [3], the IC50 was determined as 7 µM.

In experiment [5], `CC(C)(C)NC(=O)c1ccccc1CC[C@@H](O)CN1CCC[C@H]1C(=O)NC(C)(C)C` registered an inhibition of 10%.

Regarding `CC(C)(C)NC(=O)c1ccccc1CC(O)CSc1ccccc1NC(=O)C(C)(C)C` (stereo not drawn), the concentration for half-maximal inhibition (IC50) in experiment [3] was > 200 µM.

`CC(C)(C)NC(=O)c1ccccc1CC(O)CSc1ccccc1C(=O)NC(C)(C)C` (stereo not drawn): the affinity in experiment [2], expressed as Ki, was 83 µM.

With `CC(C)(C)NC(=O)c1cc(C(C)(C)C)ccc1CCC(O)Cc1ccc2ccccc2c1C(=O)NC(C)(C)C` (stereo not drawn), the Ki in experiment [2] stood at 1.2 µM.

Take `CC(C)(C)NC(=O)c1ccccc1CCC(O)CN1CCCCC1C(=O)NC(C)(C)C` (stereo in doubt; 11): the inhibition in experiment [1] was found to be 20%.

`CC(C)N1CCC(CC(O)CCc2ccccc2C(=O)NC(C)(C)C)=C(C(=O)NC(C)(C)C)C1` (stereo not drawn): in experiment [3], the half-inhibitory concentration (IC50) was 70 µM.

Consider `CC(C)(C)NC(=O)c1ccccc1CC[C@H](O)CN1CCC[C@H]1C(=O)NC(C)(C)C`, for which the inhibition in experiment [6] was 10%.

As for `CC(C)(C)NC(=O)c1c(CCC(O)Cc2ccc3ccccc3c2C(=O)NC(C)(C)C)ccc2ccccc12` (stereo not drawn), the Ki in experiment [2] came to 1.4 µM. In other words, the single-digit micromolar range.

Compound `CC(C)(C)NC(=O)c1ccccc1SCC(O)Cc1ccc2ccccc2c1C(=O)NC(C)(C)C` (stereo not drawn) returned a 50% inhibitory concentration (IC50) in experiment [3] of 25 µM.

On to `CC(C)(C)NC(=O)c1ccccc1CCC(O)Cc1ccccc1C(=O)NC(C)(C)C` (stereo not drawn), for which the affinity in experiment [2] corresponds to a Ki of 24 µM.

Consider `CC(C)(C)NC(=O)c1ccccc1C#CC(O)Cc1ccccc1C(=O)NC(C)(C)C` (stereo not drawn), for which the midpoint of inhibition in experiment [3], the IC50, lay at 200 µM.

`CC(C)(C)NC(=O)c1c(CC[C@H](O)Cc2ccc3ccccc3c2C(=O)NC(C)(C)C)ccc2ccccc12` had an inhibition constant Ki in experiment [2] of 0.48 µM.
